{"source": "paper PMC4196235", "about": "(mBio, 2014)", "key": {"[1]": {"test_system": "hybrid bacterial ribosomes carrying the mitochondrial A site", "assay": "cell-free translation assay, mitochondrial hybrid ribosomes", "format": "biochemical, Homo sapiens", "details": "firefly luciferase synthesis, mean ± SD, triplicate", "procedure,_shortened": "(§1)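 Hybrid 70S ribosomes purified from recombinant Mycobacterium smegmatis strains derived from a ΔrrnB single-rRNA-operon strain. Reactions contained 0.25 µM ribosomes, 4 µg firefly luciferase mRNA, 40% (vol/vol) M. smegmatis S100 extract, 200 µM amino acids and 0.4 mg/ml tRNAs, with S30 premix as energy source. Serially diluted test compound added; 37°C for 35 min, stopped on ice. Luciferase luminescence read; IC50 from dose-response curves; mean ± SD, triplicate.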"}, "[2]": {"test_system": "hybrid bacterial ribosomes carrying the mitochondrial mutant A1555G deafness A site", "assay": "cell-free translation assay, mitochondrial deafness hybrid ribosomes", "format": "biochemical, Homo sapiens", "details": "firefly luciferase synthesis, mean ± SD, triplicate", "procedure,_shortened": "as §1"}, "[3]": {"test_system": "hybrid bacterial ribosomes carrying the cytoplasmic A site", "assay": "cell-free translation assay, cytosolic hybrid ribosomes", "format": "biochemical, Homo sapiens", "details": "firefly luciferase synthesis, mean ± SD, triplicate", "procedure,_shortened": "as §1"}, "[4]": {"test_system": "rabbit reticulocyte ribosomes", "assay": "in vitro translation in rabbit reticulocyte lysate", "format": "biochemical", "details": "firefly luciferase synthesis, mean ± SD, triplicate", "procedure,_shortened": "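Cell-free translation in rabbit reticulocyte lysate with firefly luciferase mRNA and serially diluted test compound. Incubated 37°C for 35 min, stopped on ice, then luciferase luminescence measured. IC50 is the concentration halving functional luciferase synthesis, taken from dose-response curves; mean ± SD, triplicate.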"}, "[5]": {"test_system": "outer hair cells", "assay": "quantification of outer hair cell loss in cochlear surface preparations", "format": "in vivo", "details": "guinea pig, 140 mg/kg, 14 days", "procedure,_shortened": "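Guinea pigs dosed subcutaneously once daily for 14 days. After the final ABR (3 weeks post-treatment), cochleae were split into apical, middle and basal segments. Segments were permeabilized in 3% Triton X-100 for 30 min at RT, washed in PBS and stained with rhodamine phalloidin (1:100) for 1 h at RT. Consecutive 0.19-mm fields from the apex were scored blind for missing outer hair cells against a normative database.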"}, "[6]": {"assay": "general toxicity in the guinea pig chronic ototoxicity study", "format": "in vivo", "procedure,_shortened": "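Male Hartley guinea pigs, about 200 g initially, acclimated 1 week. […] Animals were followed for death and body weight through the study, which included ABR testing before treatment and 3 weeks after treatment ended.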"}, "[7]": {"test_system": "recombinant bacterial ribosomes with point mutation G1491C in the A site", "assay": "cell-free ribosomal translation assay, G1491C mutant", "format": "biochemical, Mycobacterium smegmatis", "procedure,_shortened": "(§2)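 Purified 70S hybrid ribosomes, wild-type or carrying the single A-site point mutation, came from M. smegmatis strains with a single rRNA operon. Each was translated with firefly luciferase mRNA, 40% (vol/vol) M. smegmatis S100 extract, amino acids, 0.4 mg/ml tRNAs and S30 premix energy, plus serially diluted test compound, for 35 min at 37°C. Luciferase luminescence gave IC50s (triplicate means ± SD), expressed as mutant/wild-type IC50 ratio.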"}, "[8]": {"test_system": "recombinant bacterial ribosomes with point mutation A1408G in the A site", "assay": "cell-free ribosomal translation assay, A1408G mutant", "format": "biochemical, Mycobacterium smegmatis", "procedure,_shortened": "as §2"}, "[9]": {"test_system": "mitochondrial hybrid ribosomes", "assay": "ribosomal damage index", "format": "biochemical, Homo sapiens", "details": "1/IC50 × misreading at IC50/misreading in the absence of the drug × 100", "procedure,_shortened": "(§3)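 Misreading gain-of-function assay: firefly luciferase mRNA with His245 CAC replaced by near-cognate Arg245 CGC, alongside wild-type firefly mRNA, translated in vitro with renilla luciferase mRNA as internal control. Misreading is the mutant firefly/renilla ratio relative to the wild-type firefly/renilla ratio.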"}, "[10]": {"test_system": "mitochondrial A1555G mutant hybrid ribosomes", "assay": "ribosomal damage index, mitochondrial A1555G mutant hybrid", "format": "biochemical, Homo sapiens", "details": "1/IC50 × misreading at IC50/misreading in the absence of the drug × 100", "procedure,_shortened": "as §3"}, "[11]": {"test_system": "cytosolic hybrid ribosomes", "assay": "ribosomal damage index, cytosolic hybrid", "format": "biochemical, Homo sapiens", "details": "1/IC50 × misreading at IC50/misreading in the absence of the drug × 100", "procedure,_shortened": "as §3"}, "[12]": {"test_system": "rabbit reticulocyte ribosomes", "assay": "ribosomal damage index, native cytosolic eukaryotic ribosomes", "format": "biochemical", "details": "1/IC50 × misreading at IC50/misreading in the absence of the drug × 100", "procedure,_shortened": "as §3"}, "[13]": {"test_system": "Staphylococcus aureus (MRSA) isolates", "assay": "MIC by broth microdilution, clinical isolates", "format": "cell-based", "procedure,_shortened": "(§4)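 Clinical isolates from a university diagnostic microbiology department. MIC determined by broth microdilution in microtiter plates, incubated overnight.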"}, "[14]": {"test_system": "Escherichia coli isolates", "assay": "MIC by broth microdilution, clinical isolates", "format": "cell-based", "procedure,_shortened": "as §4"}, "[15]": {"test_system": "S. aureus MRSA AG041", "assay": "neutropenic murine model of Staphylococcus aureus septicemia", "format": "in vivo", "details": "at the highest dose tested; subcutaneous (Fig. 2C and F)"}}}
{"compound": "NC[C@@H]1O[C@H](O[C@H]2[C@@H](O)[C@H](O[C@@H]3[C@@H](O)[C@H](N)C[C@H](N)[C@H]3O[C@H]3O[C@H](CO)C[C@H](O)[C@H]3N)O[C@@H]2CO)[C@H](N)[C@@H](O)[C@@H]1O", "note": "[4′ Deoxy paromomycin]", "values": [{"measurement": "IC50 with eukaryotic A sites in the ribosome: Mitochondrial wild-type", "setting": "[1]", "result": "74.1 ± 12.4", "unit": "µg/mL"}, {"measurement": "IC50 with eukaryotic A sites in the ribosome: Mitochondrial mutant A1555G", "setting": "[2]", "result": "24.2 ± 10.5", "unit": "µg/mL"}, {"measurement": "IC50 with eukaryotic A sites in the ribosome: Cytosolic wild-type", "setting": "[3]", "result": "28.4 ± 13.8", "unit": "µg/mL"}, {"measurement": "IC50 with eukaryotic A sites in the ribosome: Rabbit reticulocytes", "setting": "[4]", "result": "17.3 ± 4.2", "unit": "µg/mL"}]}
{"compound": "CNC(C)C1CCC(N)C(OC2C(N)CC(N)C(OC3OCC(C)(O)C(NC)C3O)C2O)O1", "note": "(stereo not shown) [Gentamicin]", "values": [{"measurement": "loss of outer hair cells in cochleae", "setting": "[5]", "result": "steep rise of hair cell loss from the middle cochlea to complete loss at the base"}, {"measurement": "loss of outer hair cells in cochleae", "setting": "[5]; listed as gentamicin", "result": "extensive loss of outer hair cells"}, {"measurement": "signs of general toxicity", "setting": "[6]; doses below 160 mg/kg", "result": "significant weight loss"}, {"measurement": "signs of general toxicity", "setting": "[6]; doses exceeding 160 mg/kg", "result": "death"}]}
{"compound": "NC[C@@H]1O[C@H](O[C@H]2[C@@H](O)[C@H](O[C@@H]3[C@@H](O)[C@H](N)C[C@H](N)[C@H]3O[C@H]3O[C@H](CO)[C@@H](O)[C@H](O)[C@H]3N)O[C@@H]2CO)[C@H](N)[C@@H](O)[C@@H]1O", "note": "[Paromomycin]", "values": [{"measurement": "ratio of the IC50 for the C1491 mutant ribosomes to the IC50 for the wild-type ribosomes", "setting": "[7]", "result": 520}, {"measurement": "ratio of the IC50 for the G1408 mutant ribosomes to the IC50 for the wild-type ribosomes", "setting": "[8]", "result": 13}, {"measurement": "IC50 with eukaryotic A sites in the ribosome: Mitochondrial wild-type", "setting": "[1]", "result": "50.66 ± 13.33", "unit": "µg/mL"}, {"measurement": "IC50 with eukaryotic A sites in the ribosome: Mitochondrial mutant A1555G", "setting": "[2]", "result": "5.77 ± 2.32", "unit": "µg/mL"}, {"measurement": "IC50 with eukaryotic A sites in the ribosome: Cytosolic wild-type", "setting": "[3]", "result": "9.89 ± 2.73", "unit": "µg/mL"}, {"measurement": "IC50 with eukaryotic A sites in the ribosome: Rabbit reticulocytes", "setting": "[4]", "result": "9.55 ± 4.94", "unit": "µg/mL"}, {"measurement": "Ribosomal damage index: Mitochondrial wild-type", "setting": "[9]", "result": 5.0}, {"measurement": "Ribosomal damage index: Mitochondrial mutant A1555G", "setting": "[10]", "result": 125.0}, {"measurement": "Ribosomal damage index: Cytosolic wild-type", "setting": "[11]", "result": 40.0}, {"measurement": "Ribosomal damage index: Rabbit ribosomes", "setting": "[12]", "result": 120.0}, {"measurement": "MIC", "setting": "[13]; S. aureus (MRSA) clinical isolate AG 038", "result": 4, "unit": "µg/mL"}, {"measurement": "MIC", "setting": "[13]; S. aureus (MRSA) clinical isolate AG 039", "result": "> 256", "unit": "µg/mL"}, {"measurement": "MIC", "setting": "[13]; S. aureus (MRSA) clinical isolate AG 042", "result": "> 256", "unit": "µg/mL"}, {"measurement": "MIC", "setting": "[13]; S. aureus (MRSA) clinical isolate AG 044", "result": "4 to 8", "unit": "µg/mL"}, {"measurement": "MIC", "setting": "[13]; S. aureus (MRSA) clinical isolate AG 045", "result": 4, "unit": "µg/mL"}, {"measurement": "MIC", "setting": "[14]; E. coli clinical isolate AG 001", "result": "16 to 32", "unit": "µg/mL"}, {"measurement": "MIC", "setting": "[14]; E. coli clinical isolate AG 002", "result": "8 to 16", "unit": "µg/mL"}, {"measurement": "MIC", "setting": "[14]; E. coli clinical isolate AG 003", "result": "8 to 16", "unit": "µg/mL"}, {"measurement": "MIC", "setting": "[14]; E. coli clinical isolate AG 055", "result": "8 to 16", "unit": "µg/mL"}, {"measurement": "bacterial burden in the kidney", "setting": "[15]", "result": "below detectable limits"}]}
{"compound": "NCC1OC(OC2C(CO)OC(OC3C(O)C(N)CC(N)C3OC3OC(CO)C(OCCCc4ccccc4)C(O)C3N)C2O)C(N)C(O)C1O", "note": "(stereo not shown) [4′-O-(3-Phenylpropyl) paromomycin]", "values": [{"measurement": "IC50 with eukaryotic A sites in the ribosome: Mitochondrial wild-type", "setting": "[1]", "result": "49.85 ± 15.39", "unit": "µg/mL"}, {"measurement": "IC50 with eukaryotic A sites in the ribosome: Mitochondrial mutant A1555G", "setting": "[2]", "result": "105.68 ± 39.23", "unit": "µg/mL"}, {"measurement": "IC50 with eukaryotic A sites in the ribosome: Cytosolic wild-type", "setting": "[3]", "result": "268.57 ± 54.97", "unit": "µg/mL"}]}
{"compound": "NC[C@@H]1O[C@H](O[C@H]2[C@@H](O)[C@H](O[C@@H]3[C@@H](O)[C@H](N)C[C@H](N)[C@H]3O[C@H]3O[C@@H]4CO[C@@H](CCc5ccccc5)O[C@H]4[C@H](O)[C@H]3N)O[C@@H]2CO)[C@H](N)[C@@H](O)[C@@H]1O", "note": "[4′,6′-O-(3-Phenylpropylidene) paromomycin]", "values": [{"measurement": "IC50 with eukaryotic A sites in the ribosome: Mitochondrial wild-type", "setting": "[1]", "result": "305.7 ± 74.1", "unit": "µg/mL"}, {"measurement": "IC50 with eukaryotic A sites in the ribosome: Mitochondrial mutant A1555G", "setting": "[2]", "result": "126.9 ± 54.4", "unit": "µg/mL"}, {"measurement": "IC50 with eukaryotic A sites in the ribosome: Cytosolic wild-type", "setting": "[3]", "result": "150.5 ± 28.0", "unit": "µg/mL"}]}
